An excerpt weighted towards active compounds, which were near 3.2% of everything screened.
UBC13 inh = human UBC13 polyubiquitination inhibition; P61088; UBC13 polyubiquitin chain formation, TR-FRET; inhibition, % at 20 µM; 0.47% of 330,000 active; AID 485273; in the data active = inhibition above about 45%, passing the limit was not always enough
Target sequence (P61088 whole entry, looked up): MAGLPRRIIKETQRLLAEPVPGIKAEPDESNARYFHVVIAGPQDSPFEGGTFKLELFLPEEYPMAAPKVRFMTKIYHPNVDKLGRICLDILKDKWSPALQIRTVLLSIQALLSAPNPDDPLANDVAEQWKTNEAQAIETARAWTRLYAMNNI
MEKK2 mut-MEK5 = signal of MEK5 binding to mutant human MEKK2 PB1 domain | 0.35% of 290,000 active | bead flow cytometry, Alexa488-MEK5 binding to MEKK2 mutant | AID 1530 | percent response, % at 10 µM; in the data active = percent response above about 24%, passing the limit was not always enough
MEKK3 PB1 HTS = raises or lowers MEK5 binding to the human MEKK3 PB1 domain; Q99759; bead-based flow cytometry, Alexa488-MEK5 binding to MEKK3; actives lie on both sides; 0 = blocked by unlabeled MEK5, 100 = vehicle; binding response (% of control), % at 10 µM; 1.4% of 290,000 active;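 active = binding response more than 3 SD above or below the average of its plate-row segment, actives on both sides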;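 note: Alexa488 bead fluorescence after subtracting the streptavidin-only scavenger bead signal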
Apaf1 inhib = inhibitors of human Apaf-1 apoptosome. O14727. reconstituted apoptosome caspase-3 activity, DEVD-Rh110 fluorescence. inhibition, % at 20 µM. 0.71% of 330,000 active. AID 489030; active = inhibition of at least 40% at 20 µM;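 note: plate controls were DMSO wells for no effect and DEVD-CHO caspase inhibitor wells for full effect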
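Material: reconstituted apoptosome with Apaf-1, cytochrome c, caspase-9, procaspase-3, dATP. Technique: Rh110 fluorescence intensity. Buffer or medium: pH 7.5 Hepes buffer with CHAPS, BSA, DTT. Times: 30 min plus 50 min, RT.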
Pemphigus Ab inh = inhibitors of pemphigus antibody binding to human desmoglein-3; DSG3-coupled beads, scFv-anti-DSG3-GFP binding, flow cytometry; active compounds read low; binding (percent of control), % at 10 µM; 0.48% of 310,000 active; AID 588358;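 active = binding more than 3 SD below its plate's average and above zero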;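 note: hits lower antibody fragment binding to DSG3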
MEKK2 WT-MEK5 = raises or lowers MEK5 binding to wildtype human MEKK2 PB1 domain. bead flow cytometry, Alexa488-MEK5 binding to MEKK2 WT; actives lie on both sides. 1.1% of 290,000 active. binding response (% of control), % at 10 µM. Q9Y2U5; in the data active = binding response below about 67% or above about 130%
MEKK2wt confirm = raises or lowers MEK5 binding to wildtype human MEKK2, retest | 2.4% of 5,900 active | shares compounds with MEKK3 PB1 HTS | binding response (% of control), % at 10 µM | bead flow cytometry, Alexa488-MEK5 binding to MEKK2 WT; actives lie on both sides | AID 1892; in the data active = binding response below about 16% or above about 210%; inactive = in between
MEKK2mut confirm = signal of MEK5 binding to mutant human MEKK2, retest; shares compounds with MEKK3 PB1 HTS; bead flow cytometry, Alexa488-MEK5 binding to MEKK2 mutant; percent response, % at 10 µM; 2% of 5,900 active; AID 1893; in the data active = percent response mostly above about 71%, no sharp cut-off; inactive = mostly below about 38%;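 note: higher means compound restores mutant binding toward wildtype level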
MEKK3-MEK5 inh = MEKK3-MEK5 PB1 inhibition, single concentration confirmation. bead flow cytometry, Alexa488-MEK5 binding to MEKK3; active compounds read low. binding response (% of control), % at 10 µM. shares compounds with MEKK3 PB1 HTS. 1.8% of 5,900 active. AID 1894;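 active = binding response below 72% of control, or above a set upper limit, though filed actives all read lower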;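 note: 100% = DMSO only wells and 0% = binding blocked by excess unlabeled MEK5; lower values mean stronger disruption of MEK5 binding to MEKK3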
Starred values were filed as active, the others as inactive; ? = inconclusive; . = no result given; [ ] = remark or other dose.

SMILES | UBC13 inh | MEKK2 mut-MEK5 | MEKK3 PB1 HTS | Apaf1 inhib | Pemphigus Ab inh | MEKK2 WT-MEK5 | MEKK2wt confirm | MEKK2mut confirm | MEKK3-MEK5 inh
COc1ccc(S(=O)(=O)N2CCCC2)cc1NC(=O)c1ccccc1F | 21 | -3 | 97 | -3 | ? | 97 | . | . | .
CC(C)OCCCNC(=O)CN1C(=O)CSc2ccc(S(=O)(=O)N3CCCCC3)cc21 | -6 | -1 | 102 | 4 | 131 | 96 | . | . | .
COC(=O)C(C(C)=O)C1=C/C(=N\S(=O)(=O)c2ccc(C)cc2)c2ccccc2C1=O (stereo not drawn) | -11 | 2 | 101 | 21 | 106 | 97 | . | . | .
O=C(CN1CCCC1)N1c2ccccc2Sc2ccc(Cl)cc21 | 0 | 5 | 105 | -2 | 90 | 109 | . | . | .
COc1ccc(NC(=O)CSc2nnc(Cn3cnc([N+](=O)[O-])n3)n2C)cc1 | 5 | 1 | 41*[inhibitor] | -11 | 98 | 77 | 100 | -3 | 101
COC(=O)c1ccc(NC(=O)CSc2nnc(COc3ccccc3)n2C)cc1 | -3 | 24* | 113 | 9 | . | 120 | 99 | 3 | 105
CCOC(=O)c1sc2nc(C(C)C)c3c(c2c1N)CCC3 | 3 | 0 | 138* | 6 | 89 | 108 | 147 | 39 | 112
CCOC(=O)/C=C1\Nc2ccccc2SC1=O | -6 | -18 | 2.0*[inhibitor] | 18 | 98 | 2.0*[inhibitor] | 103 | -4 | 100
COc1nc(Nc2ccccc2F)nc(OC)n1 | 10 | 25* | 102 | -8 | 105 | 102 | 105 | 1 | 101
CCSc1nnc(Nc2ccc(C)cc2)s1 | 13 | 2 | 92 | -4 | 99 | 95 | . | . | .
CC1=C(C(=O)N(C)C)CC(CC(=O)NCCCCc2ccccc2)C(=O)N1Cc1ccc(C(C)(C)C)cc1 (stereo not drawn) | . | . | . | . | 110 | . | . | . | .
CCNC(=O)CSc1nnc(-c2ccccc2Br)n1-c1cccc(C(F)(F)F)c1 | 6 | 1 | 128* | -6 | 98 | 109 | 100 | 0 | 99
CCC(C)NC(=O)C1CCN(c2nc(OC)nc(OC)n2)CC1 (stereo not drawn) | -1 | -4 | 0.0*[inhibitor] | 2 | . | -1.0*[inhibitor] | 230* | 76* | 114
O=C(N/N=C\c1ccc(-c2ccc([N+](=O)[O-])cc2)o1)c1ccc2c(c1)OCO2 | -47 | 2 | 142* | -5 | 109 | 108 | 96 | -1 | 99
Cc1ccc(C)c2[nH]c(=O)c(CN(Cc3cccs3)C(=S)NCc3ccco3)cc12 | -6 | 1 | 137* | 30 | 101 | 115 | 109 | 9 | 103
C=CCc1cccc2cc(C(=O)Nc3ccc(CC(=O)O)cc3)c(=O)oc12 | -16 | 1 | 139* | 11 | 101 | 101 | 98 | -1 | 102
Cc1ccc(S(=O)(=O)CCC(=O)OC2CC(C)OC2=O)cc1 (stereo not drawn) | 3 | . | . | -12 | 100 | . | . | . | .
Cc1c(NC(=O)c2cc(Br)ccc2Cl)cccc1-n1cnnn1 | 5 | . | . | 8 | 95 | . | . | . | .
COc1cc(/C=C/C(=O)OCC(=O)Nc2ccc(C)c(S(=O)(=O)N3CCCCC3)c2)ccc1O | -6 | 0 | 147* | 12 | 114 | 108 | 103 | -6 | 103
CCOC(=O)c1c(C)cc2c(CO)n[nH]c(=O)c2c1C | . | . | . | . | 106 | . | . | . | .
COc1ccc(-c2csc(NC(=O)c3cccc(S(=O)(=O)N4CCN(C)CC4)c3)n2)cc1 | 2 | -8 | 72*[inhibitor] | 21 | 100 | 102 | 125 | 43 | 106
COc1ccc(NC(=O)N(C)[C@H]2C[C@H]3c4[nH]c5ccccc5c4CCN3C(=O)[C@H]2CO)cc1 | . | . | . | . | 101 | . | . | . | .
CC(=O)NC12CC3CC(C1)CC(C(=O)N(C)CC(=O)Nc1ccccc1Cl)(C3)C2 | 0 | . | . | -3 | 89 | . | . | . | .
O=C1c2ccccc2C(O)(c2ccccc2)N1c1ccc([N+](=O)[O-])cc1Cl (stereo not drawn) | . | . | . | . | 92 | . | . | . | .
O=C(NC1CC1)c1sc2ccccc2c1Cl | -3 | 1 | 98 | 1 | 89 | 97 | . | . | .
SMILES | UBC13 inh | MEKK2 mut-MEK5 | MEKK3 PB1 HTS | Apaf1 inhib | Pemphigus Ab inh | MEKK2 WT-MEK5 | MEKK2wt confirm | MEKK2mut confirm | MEKK3-MEK5 inh
Cn1c(OCc2cccnc2)nc2c1c(=O)n(Cc1ccc(F)cc1)c(=O)n2C | 8 | -30 | 71*[inhibitor] | -7 | . | 78 | 99 | -2 | 104
Oc1ccccc1C=NCCN1CCN(CCN=Cc2ccccc2O)C1c1ccccc1O (stereo not drawn) | . | . | . | . | 117 | . | . | . | .
C[C@@H]1CN([C@@H](C)CO)C(=O)CCCn2nncc2CO[C@H]1CN(C)C(=O)c1ccc(N2CCN(C)CC2)cc1 | . | . | . | . | 104 | . | . | . | .
CCOc1cccc2sc(N(CCN(C)C)C(=O)c3ccc(Br)s3)nc12 | 4 | -1 | 90 | -9 | 100 | 105 | . | . | .
C=CCNC(=O)CSc1nc2cc(C(=O)OCC)ccc2n1CC | -1 | 7 | 107 | -4 | 104 | 106 | . | . | .
Cc1ccc2sc(N(CCCN(C)C)C(=O)c3ccc(Br)s3)nc2c1C | 32 | 218* | 140* | -15 | 94 | 479* | 180 | 60 | 110
CC1C(=O)Nc2ccccc2N1C(=O)c1ccc(F)cc1 (stereo not drawn) | 6 | 5 | 101 | 7 | 103 | 101 | . | . | .
Nc1ccc(C(=O)OCC(=O)N2CCN(C(=O)c3ccco3)CC2)cc1[N+](=O)[O-] | 0 | 0 | 134* | 2 | 119 | 105 | 105 | 8 | 107
Cc1nc(SCC(=O)Nc2nc3ccccc3s2)c(C#N)c(C)c1C | -1 | -2 | 96 | 15 | 86 | 97 | . | . | .
Cc1nc(COC(=O)c2ccc(CO)cc2)cs1 | 4 | -21 | 0.0*[inhibitor] | -1 | . | 0.0*[inhibitor] | 106 | 1 | 105
CCOC(=O)c1ccc2c(c1)nc(SCC(=O)c1cc3ccccc3o1)n2CC | -10 | -51 | 73*[inhibitor] | 32 | 102 | 55*[inhibitor] | 98 | -3 | 100
O=C(NC1CCN(Cc2ccccc2)CC1)c1cc(S(=O)(=O)N2CCOCC2)ccc1Cl | . | . | . | . | 112 | . | . | . | .
NC(=O)CSc1nnc(-c2ccccc2Br)n1-c1cccc(C(F)(F)F)c1 | 12 | -1 | 139* | 7 | 94 | 101 | 104 | -4 | 102
